For assay [1], the target named is T1, Glucagon-like peptide 1 receptor (Rattus norvegicus) (UniProt P32301).
T1 sequence (whole entry): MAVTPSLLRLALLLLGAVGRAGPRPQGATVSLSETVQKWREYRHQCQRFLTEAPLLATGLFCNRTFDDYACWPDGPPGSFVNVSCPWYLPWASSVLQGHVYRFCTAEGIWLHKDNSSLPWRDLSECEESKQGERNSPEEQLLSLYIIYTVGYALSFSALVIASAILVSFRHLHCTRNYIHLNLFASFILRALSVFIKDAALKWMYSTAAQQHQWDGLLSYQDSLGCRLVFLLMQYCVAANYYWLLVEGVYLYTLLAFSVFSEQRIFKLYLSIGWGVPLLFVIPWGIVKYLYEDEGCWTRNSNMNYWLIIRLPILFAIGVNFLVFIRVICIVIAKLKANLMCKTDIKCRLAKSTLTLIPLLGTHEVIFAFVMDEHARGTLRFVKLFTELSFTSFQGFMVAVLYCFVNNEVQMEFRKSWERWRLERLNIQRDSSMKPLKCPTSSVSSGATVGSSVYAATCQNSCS
The assay is described as follows: Inhibition of [125I]GLP1 (7-36) amide binding to rat GLP1R expressed in HEK293 cells relative to untreated control. It is filed as cell-based. On the set-up: concentration or dose not given beside the values. The conditions noted are these: concentration not given here. The essentials: (§1)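 Membranes (17 μg protein) from HEK293 cells stably expressing rat GLP-1R were preincubated 5 h at 4 °C with FlashBlue beads (150 μg). Then 40 pM [125I]GLP-1(7−36) amide or [125I]Exendin(9−39) was added with aprotinin 2 μg/mL, leupeptin 100 μM and test compound at varied concentrations. Incubated overnight at 4 °C, then bound radioactivity counted. Mean ± SEM of two independent experiments.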

The target of assay [2] is T1, Glucagon-like peptide 1 receptor (Rattus norvegicus). The assay is described as follows: Inhibition of [125I]Exendin (9-39) binding to rat GLP1R expressed in HEK293 cells. Set-up: concentration or dose not given beside the values. The following applies: concentration not given here. Format: cell-based. Put shortly: as §1
For assay [3] the target is unchanged. The experiment in a line: Agonist activity at rat GLP1R expressed in HEK293 cells assessed as stimulation of cAMP levels incubated for 6 hrs by multiple response element/cAMP response element (MRE/CRE)-driven reporter gene assay relative to 10 nM GLP1. Format: functional, cell-based. The essentials:
(§2)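 Stable HEK293 line co-expressing rat GLP-1R (pCMV-Tag2B) and a luciferase reporter with 3× MRE plus 1× CRE, seeded at 40000 cells/well and cultured overnight. Compounds in DMSO or GLP-1(7−37) were added for 6 h, then cells were lysed and luciferase read (Steady-Glo). The 10 nM GLP-1 maximum was taken as 100%. Mean ± SEM of two independent experiments; some values come from a single run.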

The target in assay [4] is T2, Glucagon-like peptide 1 receptor (Rattus norvegicus, UniProt P32301).
T2 sequence (P32301 whole entry): T1 sequence (whole entry)
The experiment in a line: Agonist activity at rat GLP1R expressed in HEK293 cells assessed as stimulation of cAMP levels incubated for 6 hrs by multiple response element/cAMP response element (MRE/CRE)-driven reporter gene assay. It is filed as functional, cell-based. The essentials:
as §2
For orientation: cAMP levels reflect the balance of adenylyl cyclase and phosphodiesterase activity.

Assay [5] deals with T2, Glucagon-like peptide 1 receptor. The assay is described as follows: Inhibition of [125I]GLP1 (7-36) amide binding to rat GLP1R expressed in HEK293 cells. Format: cell-based. Put shortly: as §1

On to `COc1cc([C@H]2[C@](NC(=O)c3ccc(NC(=O)OC(C)(C)C)cc3)(C(=O)O)[C@@H](c3ccc(OC(C)=O)c(OC)c3)[C@]2(NC(=O)c2ccc(NC(=O)OC(C)(C)C)cc2)C(=O)O)ccc1OC(C)=O`, for which the inhibition in assay [1] was 43.6%; in assay [2], under 15%. Besides, the Efficacy in assay [3] came out at 43.6%. Further, the EC50 in assay [4] was 8.31 µM.

As for `COc1cc([C@H]2[C@](NC(=O)c3ccc(NC(=O)C(C)NC(=O)OC(C)(C)C)cc3)(C(=O)O)[C@@H](c3ccc(OC(=O)c4cccs4)c(OC)c3)[C@]2(NC(=O)c2ccc(NC(=O)C(C)NC(=O)OC(C)(C)C)cc2)C(=O)O)ccc1OC(=O)c1cccs1` (stereo partly specified), the inhibition was 77.3% in assay [1] and 69.7% in assay [2]. In assay [5], this molecule showed a half-maximal inhibitory concentration (IC50) of 0.9 µM. The Efficacy in assay [3] was determined as 49%.

With `COc1cc([C@H]2[C@](NC(=O)c3ccc(NC(=O)OC(C)(C)C)cc3)(C(=O)O)[C@@H](c3ccc(OCc4ccccc4)c(OC)c3)[C@]2(NC(=O)c2ccc(NC(=O)OC(C)(C)C)cc2)C(=O)O)ccc1OCc1ccccc1`, the inhibition is 10% in assay [1] and 14.3% in assay [2]. The Efficacy in assay [3] is under 15%. Further, the EC50 in assay [4] is over 20 µM.

Turning to `COc1cc([C@H]2[C@](NC(=O)c3ccc(NC(=O)Nc4cccc(F)c4)cc3)(C(=O)O)[C@@H](c3ccc(OC(=O)c4cccs4)c(OC)c3)[C@]2(NC(=O)c2ccc(NC(=O)Nc3cccc(F)c3)cc2)C(=O)O)ccc1OC(=O)c1cccs1`, the inhibition in assay [1] is 3.2%; in assay [2] it was 4.7%. Also, the Efficacy in assay [3] worked out at 7.7%. The EC50 in assay [4] was found to be 2.71 µM.

As for `CCCC(=O)Nc1ccc(C(=O)N[C@]2(C(=O)O)[C@H](c3ccc(OC(=O)c4cccs4)c(OC)c3)[C@@](NC(=O)c3ccc(NC(=O)CCC)cc3)(C(=O)O)[C@@H]2c2ccc(OC(=O)c3cccs3)c(OC)c2)cc1`, the values for the inhibition in assay [1] and in assay [2] were 52.4% and 48.2%, respectively. In assay [5], this molecule returned a half-inhibitory concentration (IC50) of 3.4 µM. For the same molecule, in assay [3], the Efficacy amounted to 50%.

In the case of `COc1cc([C@H]2[C@](NC(=O)c3ccc(NC(=O)Cc4ccccc4)cc3)(C(=O)O)[C@@H](c3ccc(OC(=O)c4cccs4)c(OC)c3)[C@]2(NC(=O)c2ccc(NC(=O)Cc3ccccc3)cc2)C(=O)O)ccc1OC(=O)c1cccs1`, the inhibition in assay [1] was 45.7%; in assay [2], 33.4%. Also, the IC50 in assay [5] was 3.2 µM. In addition, in assay [3], the Efficacy is 32%.

Regarding `COc1ccc([C@H]2[C@](NC(=O)c3ccc(NC(=O)OC(C)(C)C)cc3)(C(=O)O)[C@@H](c3ccc(OC)cc3)[C@]2(NC(=O)c2ccc(NC(=O)OC(C)(C)C)cc2)C(=O)O)cc1`, the values for the inhibition in assay [1] and in assay [2] were 7.45% and 2.4%, respectively. Also, the Efficacy in assay [3] came out at 7.5%. For the same molecule, in assay [4], the concentration for a half-maximal effect (EC50) stood at 9.4 µM.

For the molecule `CC(C)(C)OC(=O)Nc1ccc(C(=O)N[C@]2(C(=O)O)[C@H](c3ccc(OC(=O)c4cccs4)cc3)[C@@](NC(=O)c3ccc(NC(=O)OC(C)(C)C)cc3)(C(=O)O)[C@@H]2c2ccc(OC(=O)c3cccs3)cc2)cc1`, the values for the inhibition in assay [1] and in assay [2] were 63.7% and under 15%, respectively. For the same molecule, the Efficacy in assay [3] came out at 63.7%.

Consider `COc1cc([C@H]2[C@](NC(=O)c3ccc(NC(=O)C(C)N)cc3)(C(=O)O)[C@@H](c3ccc(OC(=O)c4cccs4)c(OC)c3)[C@]2(NC(=O)c2ccc(NC(=O)C(C)N)cc2)C(=O)O)ccc1OC(=O)c1cccs1` (stereo partly specified), for which the inhibition is 35.2% in assay [1] and 27.9% in assay [2]. Further, the concentration for half-maximal inhibition (IC50) in assay [5] was 16.2 µM. The Efficacy in assay [3] was determined as 48%.

For the molecule `COc1cc([C@H]2[C@](NC(=O)c3ccc(NC(=O)C4CCCCC4)cc3)(C(=O)O)[C@@H](c3ccc(OC(=O)c4cccs4)c(OC)c3)[C@]2(NC(=O)c2ccc(NC(=O)C3CCCCC3)cc2)C(=O)O)ccc1OC(=O)c1cccs1`, the inhibition in assay [1] was found to be 58.9%; in assay [2], 54.8%. Besides, the half-maximal inhibitory concentration (IC50) in assay [5] is 1 µM. Further, the Efficacy in assay [3] was 25%.

Turning to `COc1cc([C@H]2[C@](NC(=O)c3ccc(NC(=O)OC(C)(C)C)cc3)(C(=O)O)[C@@H](c3ccc(OC(=O)c4ccco4)c(OC)c3)[C@]2(NC(=O)c2ccc(NC(=O)OC(C)(C)C)cc2)C(=O)O)ccc1OC(=O)c1ccco1`, the inhibition in assay [1] came to 27.6%; in assay [2], 8.3%. For the same molecule, the Efficacy in assay [3] is under 15%. In assay [4], the EC50 was over 20 µM.

`COc1cc([C@H]2[C@](NC(=O)c3ccc(NC(=O)OC(C)(C)C)cc3)(C(=O)O)[C@H](c3ccc(OC(=O)c4cccs4)c(OC)c3)[C@@]2(NC(=O)c2ccc(NC(=O)OC(C)(C)C)cc2)C(=O)O)ccc1OC(=O)c1cccs1`: the inhibition in assay [1] was 42%; in assay [2], 56.3%. In assay [5], this molecule gave an IC50 of 4.3 µM. Moreover, in assay [3], the Efficacy worked out at 16.5%.

Consider `COc1cc([C@H]2[C@](NC(=O)c3ccc(NC(=O)COCc4ccccc4)cc3)(C(=O)O)[C@@H](c3ccc(OC(=O)c4cccs4)c(OC)c3)[C@]2(NC(=O)c2ccc(NC(=O)COCc3ccccc3)cc2)C(=O)O)ccc1OC(=O)c1cccs1`, for which the inhibition in assay [1] stood at 57.5%; in assay [2], 45.9%. Besides, in assay [5], the 50% inhibitory concentration (IC50) came out at 1.9 µM. The Efficacy in assay [3] was found to be 12%.

With `COc1cc([C@H]2[C@](NC(=O)c3ccc(NC(=O)C(C)C)cc3)(C(=O)O)[C@@H](c3ccc(OC(C)=O)c(OC)c3)[C@]2(NC(=O)c2ccc(NC(=O)C(C)C)cc2)C(=O)O)ccc1OC(C)=O`, the inhibition came to 34.1% in assay [1] and 35.2% in assay [2]. Moreover, the Efficacy in assay [3] turned out to be 30%.

Take `COc1cc([C@H]2[C@](NC(=O)c3ccc(NC(=O)OC(C)(C)C)cc3)(C(=O)O)[C@@H](c3ccc(NC(C)=O)c(OC)c3)[C@]2(NC(=O)c2ccc(NC(=O)OC(C)(C)C)cc2)C(=O)O)ccc1NC(C)=O`: the inhibition in assay [1] came out at 32.5%; in assay [2] it was 9.4%. Moreover, in assay [3], the Efficacy is under 15%. For the same molecule, in assay [4], the concentration giving a half-maximal response (EC50) is over 20 µM.

On to `COc1cc([C@H]2[C@](NC(=O)c3ccc(NC(=O)CO)cc3)(C(=O)O)[C@@H](c3ccc(OC(=O)c4cccs4)c(OC)c3)[C@]2(NC(=O)c2ccc(NC(=O)CO)cc2)C(=O)O)ccc1OC(=O)c1cccs1`, for which the inhibition came out at 59.3% in assay [1] and 52.7% in assay [2]. In assay [5], this molecule came in with a 50% inhibitory concentration (IC50) of 8.1 µM. In addition, the Efficacy in assay [3] stood at 38%.

For `COc1cc([C@H]2[C@](NC(=O)c3ccc(NC(=O)OC(C)(C)C)cc3)(C(=O)O)[C@@H](c3ccc(OC(=O)c4cccs4)c(OC)c3)[C@]2(NC(=O)c2ccc(NC(=O)OC(C)(C)C)cc2)C(=O)O)ccc1OC(=O)c1cccs1` (stereo in doubt), the figures for the inhibition in assay [1] and in assay [2] were 89.8% and 70.5%, respectively. Moreover, the Efficacy in assay [3] stood at 121%.

In assay [1], `COc1cc([C@H]2[C@](NC(=O)c3ccc(NC(=O)OC(C)(C)C)cc3)(C(=O)O)[C@H](c3ccc(OC(=O)c4cccs4)c(OC)c3)[C@]2(NC(=O)c2ccc(NC(=O)OC(C)(C)C)cc2)C(=O)O)ccc1OC(=O)c1cccs1` came in with an inhibition of 73.4%. The half-inhibitory concentration (IC50) in assay [5] stood at 1.3 µM. For the same molecule, the Efficacy in assay [3] stood at 68.2%.

As to `CC(C)(C)OC(=O)Nc1ccc(C(=O)N[C@]2(C(=O)O)[C@H](c3ccc(OC(=O)c4ccccc4)cc3)[C@@](NC(=O)c3ccc(NC(=O)OC(C)(C)C)cc3)(C(=O)O)[C@@H]2c2ccc(OC(=O)c3ccccc3)cc2)cc1`, the inhibition in assay [1] worked out at 13.5%; in assay [2] it was 6.3%. Besides, in assay [3], the Efficacy was found to be 21.6%.

Take `COc1cc([C@H]2[C@](NC(=O)c3ccc(NC(=O)C45CC6CC(CC(C6)C4)C5)cc3)(C(=O)O)[C@@H](c3ccc(OC(=O)c4cccs4)c(OC)c3)[C@]2(NC(=O)c2ccc(NC(=O)C34CC5CC(CC(C5)C3)C4)cc2)C(=O)O)ccc1OC(=O)c1cccs1`: the inhibition came to 50.7% in assay [1] and 46.8% in assay [2]. In assay [5], this molecule gave an IC50 of 8 µM. The Efficacy in assay [3] was 6%.

Consider `CC(C)(C)OC(=O)Nc1ccc(C(=O)N[C@]2(C(=O)O)[C@H](c3ccc(OCc4ccccc4)cc3)[C@@](NC(=O)c3ccc(NC(=O)OC(C)(C)C)cc3)(C(=O)O)[C@@H]2c2ccc(OCc3ccccc3)cc2)cc1`, for which the values for the inhibition in assay [1] and in assay [2] were 21.2% and 9.6%, respectively. Also, in assay [3], the Efficacy was found to be 24.8%.

In the case of `COc1cc([C@H]2[C@](NC(=O)c3ccc(NC(=O)OC(C)(C)C)cc3)(C(=O)O)[C@@H](c3ccc(OC(=O)Cc4ccccc4)c(OC)c3)[C@]2(NC(=O)c2ccc(NC(=O)OC(C)(C)C)cc2)C(=O)O)ccc1OC(=O)Cc1ccccc1`, the values for the inhibition in assay [1] and in assay [2] were 17.5% and 4.8%, respectively. The Efficacy in assay [3] was determined as 26%.

One may read the inhibition as the share of the control response that was lost under treatment. The term EC50 denotes the concentration at which the effect is half-maximal. The IC50 is the concentration needed to halve the response being measured.
